Bioassay records: PubChem BioAssay, several laboratories
This is a sample that favours compounds with a hit; in the whole collection about 2.2% have one here.
NS3 helicase inh = blocks Hepatitis C virus NS3 helicase unwinding; NS3 helicase DNA unwinding, Cy5 molecular beacon fluorescence; inhibition, % at 10.9 µM; hit rate 0.56% among 290,000;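 active means inhibition above the mean of all tested compounds plus 3 SD, set per campaign, cut at about 35% in these data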;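 further: 0% = DMSO wells and 100% = thioflavine S control wells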
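Control set: DMSO versus 110 µM thioflavine S; Material: NS3 helicase fragment of HCV; Measured by: Cy5 fluorescence at 0 and 60 min, beacon hairpin quenching; Read-out basis: percent inhibition from t60/t0 fluorescence ratio; Times: reaction time 60 min, 25 °C; Repeats: single replicate; Compound dosing: single dose, 10.9 µM nominal final, DMSO 0.8% final.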
GRK2 inh = inhibitors of human GRK2 displacing RNA aptamer | inhibition of aptamer binding, % at 10 µM | hit rate 0.59% among 330,000 | AID 488847 | bead flow cytometry, FAM-aptamer displacement from GRK2 | P25098;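 active means inhibition of aptamer binding above 40%, roughly 3 SD of noise, on plates passing a quality check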;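 further: median bead fluorescence of bound FAM aptamer so fluorescent compounds give negative values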
Target sequence (P25098 whole entry, looked up): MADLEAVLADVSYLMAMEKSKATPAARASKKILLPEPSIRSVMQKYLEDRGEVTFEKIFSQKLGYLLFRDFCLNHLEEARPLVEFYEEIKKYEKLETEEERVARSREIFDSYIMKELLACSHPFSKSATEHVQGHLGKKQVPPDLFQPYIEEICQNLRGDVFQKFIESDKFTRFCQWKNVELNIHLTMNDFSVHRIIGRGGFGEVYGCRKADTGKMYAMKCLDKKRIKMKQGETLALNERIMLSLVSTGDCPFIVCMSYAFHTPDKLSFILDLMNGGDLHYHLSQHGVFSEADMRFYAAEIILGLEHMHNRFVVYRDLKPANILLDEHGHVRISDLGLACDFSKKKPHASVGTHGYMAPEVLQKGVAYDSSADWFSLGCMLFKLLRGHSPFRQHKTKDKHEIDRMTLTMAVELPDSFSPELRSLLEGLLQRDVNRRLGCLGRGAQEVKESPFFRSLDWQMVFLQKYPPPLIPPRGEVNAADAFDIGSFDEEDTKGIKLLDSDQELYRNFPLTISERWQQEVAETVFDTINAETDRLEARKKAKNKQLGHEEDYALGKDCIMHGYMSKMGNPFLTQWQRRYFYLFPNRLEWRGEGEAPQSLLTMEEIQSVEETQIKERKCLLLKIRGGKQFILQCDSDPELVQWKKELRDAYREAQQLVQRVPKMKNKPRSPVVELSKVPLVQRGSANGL
DAGLB inhibitor = diacylglycerol lipase beta (human) inhibition | Q8NCG7 | HEK293T DAGLB membrane lysate, EnzChek fluorogenic substrate | inhibition, % at 5.17 µM | hit rate 0.059% among 340,000 | AID 504411; in the data active means inhibition above about 34%;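 further: 0% = enzyme with vehicle and 100% = wells lacking enzyme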
GPR7 antagonist = antagonists of human GPR7 (neuropeptides B/W receptor 1); hit rate 1.1% among 290,000; inhibition, % at 4.4 µM; P48145; GPR7-expressing cells, fluorescence antagonist assay; AID 1861; in the data active means inhibition above about 16%, passing the limit was not always enough;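 further: cells stimulated with the agonist NPW; 0% = agonist with vehicle and 100% = vehicle without agonist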
core dimer inh = HCV core protein dimerization inhibition; inhibition, % at 5 µM; TR-FRET GST/Flag-core106 dimerization, 1536-well; AID 1899; hit rate 0.33% among 300,000;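 active means inhibition above the mean of all tested compounds plus 3 SD, set per screening campaign, cut at about 45% in these data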
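Assay system: GST-tagged and Flag-tagged HCV core protein residues 1-106 / Times: compound-protein-antibody incubation 4 h at 22.5 °C / Signal: time-resolved FRET, ex 340 nm, em 617 and 671 nm / Evaluation: % inhibition based on acceptor/donor emission ratio / Benchmarks: wells lacking GST-core106 and wells with excess unlabelled core106 / Repeats: singlicate, one well per compound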
FID counter = fluorescent intercalator displacement, NS3 helicase counter-screen; DNA fluorescent intercalator displacement, fluorescence; inhibition, % at 7.9 µM; hit rate 0.17% among 290,000; AID 1845; in the data active means inhibition above about 37%;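 further: 0% = vehicle and 100% = reference compound; higher means more ethidium bromide displaced from hairpin DNA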
GRK2 CP1 = human GRK2 inhibition confirmation, cherry pick 1; shares compounds with GRK2 inh; bead-bound GRK2, FAM-aptamer displacement, flow cytometry; aptamer displacement, % at 10 µM; hit rate 4% among 2,000;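 active means aptamer displacement above 40%, near three times the noise of non-fluorescent compounds, on plates passing quality checks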;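 further: negative values mostly reflect intrinsic compound fluorescence rather than true enhancement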
Aptamer quench = quenches fluorescent RNA aptamer, GRK2 hit artifact | fluorescence change (kMESF span), kMESF (no concentration beside the values) | 110 tested, under 10 active | Fluorescent RNA aptamer beads, quenching, flow cytometry; active compounds read high | shares compounds with GRK2 inh;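 active means compounds whose bead fluorescence drops by more than 37 kMESF across the dose range, marking them as dye quenchers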
FAM quench CP1 = counter-screen for GRK2 aptamer inhibitors: fluorescent aptamer quenchers; shares compounds with GRK2 inh; Carboxyfluorescein RNA aptamer on beads, flow cytometry quenching; active compounds read low; fluorescence response (% of DMSO), % at 10 µM; 2,000 tested, under 10 active; AID 504580;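 active means compounds that quench the bead-bound fluorescent RNA probe, cutting fluorescence to under half of the solvent control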;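 further: counterscreen run without GRK2 so only probe quenching by compound is measured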
GRK2 confirm 2 = human GRK2 inhibition confirmation, cherry pick 2 | 360 tested, under 10 active | bead-bound GRK2, FAM-aptamer displacement, flow cytometry | shares compounds with GRK2 inh | AID 504782 | inhibition of aptamer binding, % at 10 µM;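 active means inhibition of aptamer binding above 40%, about triple the noise seen with nonglowing compounds, on plates passing quality control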;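 further: negative values mostly come from compounds that fluoresce themselves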
Aptamer quench3 = counter-screen for GRK2 aptamer inhibitors: fluorescent aptamer quenchers; change in fluorescence (kMESF span), kMESF (test concentration not listed); shares compounds with GRK2 inh; 25 tested, under 10 active; Streptavidin beads, FAM-RNA aptamer fluorescence quenching, flow cytometry;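 active means compounds quenching the bead-bound labeled aptamer, with fluorescence dropping by more than 37 kMESF over the dose range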
FAM quench SP = quenches fluorescent RNA aptamer, GRK2 hit artifact; fluorescence response vs DMSO, % at 10 µM; shares compounds with GRK2 inh; AID 588494; carboxyfluorescein RNA aptamer beads, flow cytometry quenching; active compounds read low; 360 tested, under 10 active;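 active means response vs DMSO under 50%, meaning signal dropped by over half, treated as fluorescence quencher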;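 further: labelled aptamer on streptavidin beads without GRK2 as a quench counter-screen; 100% = bead fluorescence of DMSO wells and lower means quenching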
FAM quench PS1 = counter-screen for GRK2 aptamer binding inhibitors: aptamer fluorescence quenching | shares compounds with GRK2 inh | Bead-bound FAM RNA aptamer fluorescence quenching, flow cytometry; active compounds read low | fluorescence ratio to DMSO, % at 11.1 µM | 35 tested, under 10 active;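 active means compounds that dim the fluorescent label, raw bead signal shifting by over 33 units between lowest and highest dose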
* = called active by the depositor; / = no result given.

SMILES | NS3 helicase inh | GRK2 inh | DAGLB inhibitor | GPR7 antagonist | core dimer inh | FID counter | GRK2 CP1 | FAM quench CP1 | others
CCCn1c(=O)c2sccc2n2c(CCCC(=O)NCc3ccco3)nnc12 | 14 | 70* | 0 | -6 | 10 | -19 | 13 | 100
CCN(CC)CCn1c(OC)cc(=O)[nH]c1=O | 0 | 69* | 2 | -9 | -7 | 0 | -5 | 101
Cc1ccc(S(=O)(=O)CCC(=O)Nc2ccc(Br)cc2)cc1 | 11 | 26 | -4 | -13 | -11 | -17 | / | /
Cc1oc(C(=O)O)cc1COc1ccc2c3c(c(=O)oc2c1C)CCC3 | 9 | 73* | 0 | 1 | -2 | -26 | 7 | 105
Cc1ccc(S(=O)(=O)N/N=C/c2cccn2-c2ccc(Cl)cc2)cc1 | 0 | 1 | -2 | 1 | 13 | -4 | / | /
CCc1ccc(OCC(=O)O/N=C(\N)c2ccncc2)c(Br)c1 | 0 | 0 | -2 | 8 | 1 | -18 | / | /
CCc1nnc(NC(=O)CSc2nnc(-c3ccc(OC)cc3)n2C)s1 | -9 | 2 | 0 | 3 | -3 | -15 | / | /
Cc1ccc(CNC(=O)C2CCCN(S(=O)(=O)c3c(C)noc3/C=C/N(C)C)C2)cc1 (centres undefined) | -3 | / | 4 | -8 | 7 | -15 | -2 | 102
COc1cccc(NC(=O)C(OC(=O)c2ccc([N+](=O)[O-])o2)c2ccccc2)c1 (centres undefined) | -1 | 3 | 0 | -5 | 10 | 4 | / | /
COc1cc(/C(C)=N\NC(=O)CSc2nc3ccccc3n2C)ccc1O | -11 | 0 | 3 | -3 | 4 | -22 | / | /
CCOCCCNC(=O)C1(O)c2cc(Br)ccc2NC(=O)N1c1ccc(OCC)cc1 (centres undefined) | 5 | 61* | -3 | 4 | -6 | -20 | 0 | 102
COC(C(=O)Nc1ccc(F)cc1)c1ccccc1 (centres undefined) | 1 | 0 | -1 | -7 | 5 | -6 | / | /
O=C(CCN1C(=O)C2CC=CCC2C1=O)Nc1cccc(S(=O)(=O)N2CCCCC2)c1 (centres undefined) | / | 1 | -3 | / | / | / | -8 | 108
COc1ccc(/C=N\Nc2ccccn2)c(OC)c1 | 4 | 0 | 0 | -8 | / | -2 | / | /
O=C(COc1ccccc1)Nc1c2c(nn1-c1ccccc1)CS(=O)C2 (centres undefined) | 32 | 0 | 1 | -7 | -18 | -20 | / | /
CCOc1ccccc1N(C(=O)c1snc(C(N)=O)c1N)C(C(=O)NCC1CCCO1)c1ccc2ncccc2c1 (centres undefined) | 2 | 3 | 1 | -9 | 3 | -44 | / | /
COC(=O)c1cc2c(ccn2-c2ccc(F)cc2)n1C(C)C | 0 | 67* | -5 | 7 | 1 | -5 | 1 | 96
Cc1ccc(C(=O)Nc2cccc(-c3ccc(N4CCOCC4)nn3)c2)cc1C | / | 0 | 1 | / | -2 | / | 0 | 96
OCC1(CCCc2ccccc2)CCN(Cc2cnc(N3CCOCC3)s2)CC1 | 9 | 0 | 1 | -17 | -3 | 8 | -2 | 94
O=C(N/N=C/c1ccc(O)cc1)c1[nH]c2ccc(Br)cc2c1-c1ccccc1 | -7 | 51* | -5 | 5 | 9 | -6 | -7 | 100
COc1ccc(/C=N/Nc2ncc(Br)cn2)c(OC)c1 | -12 | 45* | -1 | 17 | -9 | -3 | 25 | 99
COc1ccc(C(C)(C)C)cc1NC(=O)CCc1c(C)noc1C | / | 0 | -1 | / | / | / | / | /
O=C(NCc1ccccc1)C(c1ccncc1)N(C(=O)c1csnn1)c1ccccc1F (centres undefined) | 9 | 95* | -4 | -3 | -3 | -18 | 0 | 99
O=C(CCS(=O)(=O)c1ccc(Br)cc1)NCc1ccc(F)cc1 | 6 | 87* | -1 | 4 | -121 | -6 | / | / | GRK2 confirm 2=54*;Aptamer quench3=0.5;FAM quench SP=102
CCN(CC)CCNC(=O)CNC(=O)c1nn(-c2ccc(OC)cc2)c(=O)c2ccccc12 | 19 | 0 | -3 | 23 | -2 | 15 | 1 | 95
SMILES | NS3 helicase inh | GRK2 inh | DAGLB inhibitor | GPR7 antagonist | core dimer inh | FID counter | GRK2 CP1 | FAM quench CP1 | others
O=C(c1ccco1)N1CCN(C(=O)c2ccccc2OCc2ccc(Cl)cc2)CC1 | / | 0 | -1 | / | 0 | / | / | /
O=C(CCS(=O)(=O)c1ccc(Br)cc1)N1CCN(c2ccccc2)CC1 | 6 | 29 | -5 | 1 | -12 | -32 | / | /
Cc1sc(NC(=O)c2ccco2)c(CN2CCN(c3ccc(F)cc3)CC2)c1C | 3 | 3 | -5 | -7 | -1 | -2 | / | /
CCOC(=O)c1cnc2c(C#N)c(C)nn2c1C | -2 | 47* | -1 | 11 | 1 | 3 | -4 | 100
Cc1cccn2c(=O)c3cc(C(=O)NCCN4CCOCC4)c(=N)n(CCN4CCOCC4)c3nc12 | 9 | 41* | -2 | 6 | -18 | 19 | -1 | 97
O=C(NC1CCCCC1)c1ccc2c(c1)OCO2 | 2 | 2 | -2 | -11 | -2 | -6 | / | /
CSc1nc(C)c(C(=O)C[n+]2ccccc2)cc1C#N | 4 | 94* | 1 | 1 | -1 | 9 | 1 | 104
COC(=O)[C@@H]1C(c2c(OC)cc(OC)cc2OC)=NO[C@H]1C(=O)OC | 8 | 0 | 0 | 2 | -1 | -3 | / | / | GRK2 confirm 2=-2;FAM quench SP=99
CCCC(=O)NC1=C(C#N)C2(CCCC2)Cc2ccccc21 | -15 | 58* | -1 | 5 | 2 | -16 | 0 | 94
